From ChEMBL document CHEMBL2029341, “Synthesis and evaluation of indole-based chalcones as inducers of methuosis, a novel type of nonapoptotic cell death” (J Med Chem, 2012)
Activity calls are given as the source filed them. The rule behind the calls is not given here.

Experiments:
U-251 [1] = test: Induction of methuosis in human U251 cells assessed as induction of cellular vacuolization at 10 uM after 24 to 48 hrs by phase contrast microscopic analysis; format: functional, cell-based
Procedure, shortened: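 U251 glioblastoma cells in DMEM with 10% FBS at 37 °C under 5% CO2. Compound added in DMSO at 10 μM one day after plating; vehicle-only controls. Live cells examined by phase-contrast microscopy at 24 and 48 h for phase-lucent cytoplasmic vacuoles, with cell rounding and detachment taken as methuosis hallmarks.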

U-251 [2] = test: Cytotoxicity against human U251 cells assessed as reduction of cell viability at 10 uM after 48 hrs by MTT assay relative to control
U-251 [3] = test: Cytotoxicity against human U251 cells assessed as colony formation at 10 uM treated for 48 hrs followed by washout measured after 2 weeks relative to control
U-251 [4] = test: Cytotoxicity against human U251 cells assessed as inhibition of colony formation at 10 uM treated for 48 hrs followed by washout measured after 2 weeks relative to control; format: functional
Procedure, shortened: (§1)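 U251 cells at 2,500 per 100 mm dish; one day after plating, compound added for 48 h (10 μM, or graded concentrations), then removed and cultures refed every 2 d. Colonies >50 cells counted at two weeks after methanol fixation and crystal violet staining; percent of DMSO control dishes, mean ± S.D. of three dishes.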

U-251 [5] = test: Induction of methuosis in human temozolomide-resistant U251 cells assessed as induction of cellular vacuolization at 2.5 to 10 uM after 3 days by phase contrast microscopic analysis; format: functional, cell-based
U-251 [6] = test: Cytotoxicity against human U251 cells assessed as reduction of cell growth and viability at 2.5 to 10 uM after 3 days by cell counting
U-251 [7] = test: Induction of methuosis in human U251 cells assessed as induction of cellular vacuolization at 2.5 uM after 1 to 2 days by phase contrast microscopic analysis; format: functional, cell-based
Procedure, shortened: (§2)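 One day after plating, U251 cells given 2.5 μM or 10 μM final compound or DMSO vehicle; live cells viewed by phase-contrast microscopy on three sequential days, without medium change or compound replenishment, for phase-lucent cytoplasmic vacuoles, rounding and detachment.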

U-251 [8] = test: Cytotoxicity against human temozolomide-resistant U251 cells assessed as reduction of cell viability at 2.5 to 10 uM after 48 hrs by colony formation assay
U-251 [9] = test: Cytotoxicity against human U251 cells assessed as inhibition of colony formation at 2 to 10 uM treated for 48 hrs followed by washout measured after 2 weeks relative to control; format: functional, cell-based; procedure, shortened: as §1
U-251 [10] = test: Induction of methuosis in human U251 cells assessed as induction of cellular vacuolization at 2.5 to 10 uM after 3 days by phase contrast microscopic analysis; format: functional, cell-based
U-251 [11] = test: Cytotoxicity against human U251 cells after 48 hrs by MTT assay; conditions: U-251, 48 h
U-251 [12] = test: Induction of methuosis in human U251 cells assessed as induction of cellular vacuolization at 2.5 after 3 days by phase contrast microscopic analysis; format: functional, cell-based; procedure, shortened: as §2
U-251 [13] = test: Cytotoxicity against human U251 cells assessed as inhibition of colony formation at 5 to 20 uM treated for 48 hrs followed by washout measured after 2 weeks relative to control; format: functional, cell-based; procedure, shortened: as §1

Row | SMILES | Activity (U-251 [1]) | Activity (U-251 [2]) [%] | level, % of control at 10 µM (U-251 [3]) [%] | further results
1 | COc1ccc(C(=O)/C=C/c2c[nH]c3ccc(Br)cc23)cc1 | inactive |  |  | 
2 | COc1ccc2[nH]cc(/C=C/C(=O)c3cccnc3)c2c1 | inactive | 90 | 99 | 
3 | O=C(/C=C/c1c[nH]c2ccccc12)c1ccncc1 | Active | 58 | 22 | 
4 | Cc1ccc(C(=O)/C=C/c2c[nH]c3ccccc23)cc1 | inactive |  |  | 
5 | COc1cc2c(/C=C/C(=O)c3ccncc3)c(C)[nH]c2cc1N=[N+]=[N-] |  |  |  | inhibition (U-251 [4]): Active
6 | Cc1[nH]c2ccccc2c1/C=C/C(=O)c1ccncc1 | Active | 24 | 8 | Activity (U-251 [5]): Active; inhibition (U-251 [6]): Active; Activity (U-251 [7]): Active; Activity (U-251 [8]): Active; inhibition (U-251 [9]): Active; Activity (U-251 [10]): Active; IC50 (U-251 [11]): 4.8 µM; Activity (U-251 [12]): inactive; inhibition (U-251 [13]): Active
7 | O=C(/C=C/c1c[nH]c2ccccc12)c1ccccc1 | inactive | 109 | 76 | 
8 | O=C(/C=C/c1c[nH]c2ccc(O)cc12)c1ccncc1 | inactive | 107 | 72 | 
9 | Oc1cccc(/N=C/c2c[nH]c3ccccc23)c1 | inactive |  |  | 
10 | O=C(NCCc1c[nH]c2ccc(Cl)cc12)c1cccnc1 | inactive |  |  | 
11 | Cc1[nH]c2ccc(OCc3ccc(C(=O)O)cc3)cc2c1/C=C/C(=O)c1ccncc1 | inactive | 79 | 71 | 
12 | O=C(COc1ccccc1)c1c[nH]c2ccccc12 | inactive |  |  | 
13 | COc1ccc2c(c1)c(/C=C/C(=O)c1ccncc1)cn2C | Active | 73 | 52 | 
14 | O=C(/C=C/c1c[nH]c2ccc(OCc3ccccc3)cc12)c1ccncc1 | Active | 56 | 8 | 
15 | O=C(/C=C/c1c[nH]c2ccccc12)c1ccc(Cl)cc1 | inactive |  |  | 
16 | Cc1[nH]c2ccc(O)cc2c1/C=C/C(=O)c1ccncc1 | Active | 101 | 43 | 
17 | O=C(/C=C/c1c[nH]c2ccccc12)c1ccccn1 | inactive | 96 | 53 | 
18 | COC(=O)c1ccc(COc2ccc3[nH]c(C)c(/C=C/C(=O)c4ccncc4)c3c2)cc1 | inactive | 79 | 76 | 
19 | COc1ccc2[nH]cc(/C=C/C(=O)c3ccncc3)c2c1 | Active | 58 | 2 | 
20 | COc1ccc2[nH]cc(/C=C/C(=O)c3cnccn3)c2c1 | inactive | 88 | 96 | 
21 | O=C(/C=C/c1c[nH]c2ccccc12)c1cccnc1 | inactive | 72 | 71 | 
22 | Cc1[nH]c2ccc(N=[N+]=[N-])cc2c1/C=C/C(=O)c1ccncc1 |  |  |  | inhibition (U-251 [4]): Active
